Measurements from PMC3504124 (Journal of the American Chemical Society, 2012).

Tests used:
[1] = target: T1, GLP (Homo sapiens, UniProt Q9H9B1); test: Filter-paper methylation assay, IC50 against GLP; type: biochemical; conditions: read-out: IC50 for GLP
T1 sequence (Q9H9B1 982-1266): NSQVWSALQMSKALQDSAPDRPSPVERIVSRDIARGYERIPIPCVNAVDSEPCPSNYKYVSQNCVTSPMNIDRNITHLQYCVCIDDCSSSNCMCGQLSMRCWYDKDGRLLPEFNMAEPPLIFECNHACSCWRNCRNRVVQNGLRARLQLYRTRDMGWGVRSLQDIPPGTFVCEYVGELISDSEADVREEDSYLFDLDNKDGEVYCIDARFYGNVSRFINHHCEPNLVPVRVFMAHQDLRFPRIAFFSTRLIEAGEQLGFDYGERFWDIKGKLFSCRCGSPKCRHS
Procedure, shortened: (§1)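 Radiometric filter-paper assay: the methyl group from [3H-Me]-SAM is transferred to a peptide substrate, the peptide is captured by filter binding, and radioactivity is counted by scintillation. For SETD2, both SAM and peptide were below their Km. IC50 was obtained by fitting percent inhibition against inhibitor concentration.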

[2] = target: T2, SETD2 (Homo sapiens, UniProt Q9BYW2); test: Kinetics analysis of SETD2-catalyzed methylation; type: biochemical
T2 sequence (Q9BYW2 1347-1711): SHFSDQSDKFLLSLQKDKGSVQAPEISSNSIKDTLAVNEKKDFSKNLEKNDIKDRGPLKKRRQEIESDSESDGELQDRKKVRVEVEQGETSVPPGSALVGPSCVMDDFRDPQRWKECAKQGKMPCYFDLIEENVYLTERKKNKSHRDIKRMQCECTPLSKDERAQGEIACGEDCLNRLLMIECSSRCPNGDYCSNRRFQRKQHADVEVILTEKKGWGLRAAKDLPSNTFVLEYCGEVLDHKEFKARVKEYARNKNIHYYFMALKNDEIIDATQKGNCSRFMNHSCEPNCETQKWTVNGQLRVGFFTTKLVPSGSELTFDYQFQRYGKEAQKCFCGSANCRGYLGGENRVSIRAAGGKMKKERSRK

[3] = target: T3, SET7/9 (Homo sapiens, UniProt Q8WTS6); test: Filter-paper methylation assay, IC50 against SET7/9; type: biochemical
T3 sequence (Q8WTS6 1-366): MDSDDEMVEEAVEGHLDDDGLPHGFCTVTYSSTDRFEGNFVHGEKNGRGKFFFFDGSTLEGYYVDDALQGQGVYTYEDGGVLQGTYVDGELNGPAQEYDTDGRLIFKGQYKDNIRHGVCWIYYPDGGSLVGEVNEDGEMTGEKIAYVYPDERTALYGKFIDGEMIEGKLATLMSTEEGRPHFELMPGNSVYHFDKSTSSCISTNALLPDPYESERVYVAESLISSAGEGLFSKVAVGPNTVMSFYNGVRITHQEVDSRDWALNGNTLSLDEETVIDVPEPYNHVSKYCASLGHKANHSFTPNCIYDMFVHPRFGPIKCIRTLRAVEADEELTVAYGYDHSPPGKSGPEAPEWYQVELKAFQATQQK
Procedure, shortened: as §1

[4] = target: T4, G9a (Homo sapiens, UniProt Q96KQ7); test: Filter-paper methylation assay, IC50 against G9a; type: biochemical; conditions: read-out: IC50 for G9a
T4 sequence (Q96KQ7 913-1193): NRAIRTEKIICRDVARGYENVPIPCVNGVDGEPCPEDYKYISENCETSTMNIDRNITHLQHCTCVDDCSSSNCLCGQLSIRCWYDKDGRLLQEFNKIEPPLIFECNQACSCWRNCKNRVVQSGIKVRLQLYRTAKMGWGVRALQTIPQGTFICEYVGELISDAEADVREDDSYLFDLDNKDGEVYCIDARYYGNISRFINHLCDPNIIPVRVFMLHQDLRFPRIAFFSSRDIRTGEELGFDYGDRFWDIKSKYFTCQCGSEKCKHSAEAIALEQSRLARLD

[5] = target: T5, CARM1 (Homo sapiens, UniProt Q86X55); test: Filter-paper methylation assay, IC50 against CARM1; type: biochemical; conditions: read-out: IC50 for CARM1
T5 sequence (Q86X55 19-608): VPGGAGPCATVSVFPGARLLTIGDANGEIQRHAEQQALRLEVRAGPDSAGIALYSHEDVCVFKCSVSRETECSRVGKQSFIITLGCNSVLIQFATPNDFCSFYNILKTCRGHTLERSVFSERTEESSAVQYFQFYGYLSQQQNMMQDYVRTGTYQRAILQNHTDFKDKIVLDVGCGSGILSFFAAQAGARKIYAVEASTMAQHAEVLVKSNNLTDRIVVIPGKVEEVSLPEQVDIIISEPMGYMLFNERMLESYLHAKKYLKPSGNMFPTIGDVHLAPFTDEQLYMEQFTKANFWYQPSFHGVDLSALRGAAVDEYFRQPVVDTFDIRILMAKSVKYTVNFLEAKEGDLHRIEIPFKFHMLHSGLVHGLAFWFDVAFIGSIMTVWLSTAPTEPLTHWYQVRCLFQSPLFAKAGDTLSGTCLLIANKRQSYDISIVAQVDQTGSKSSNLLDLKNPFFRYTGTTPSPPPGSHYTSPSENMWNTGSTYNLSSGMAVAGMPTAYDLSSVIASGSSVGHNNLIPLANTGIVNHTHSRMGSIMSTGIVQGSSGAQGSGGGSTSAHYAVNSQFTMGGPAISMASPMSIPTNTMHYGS

[6] = target: T2, SETD2; test: Filter-paper methylation assay with [3H-Me]-SAM, IC50 against SETD2; type: biochemical; conditions: for preference to SETD2 over other examined methyltransferases: panel of 15 human methyltransferases
Procedure, shortened: as §1

[7] = target: T6, SET8 (Homo sapiens, UniProt Q9NQR1); test: Filter-paper methylation assay, IC50 against SET8; type: biochemical; conditions: read-out: IC50 for SET8
T6 sequence (Q9NQR1 232-393 limits assumed): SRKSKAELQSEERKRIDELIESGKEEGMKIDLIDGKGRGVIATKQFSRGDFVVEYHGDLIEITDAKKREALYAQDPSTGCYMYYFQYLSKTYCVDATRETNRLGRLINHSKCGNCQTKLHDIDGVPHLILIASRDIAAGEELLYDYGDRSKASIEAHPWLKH
Procedure, shortened: as §1

[8] = target: PRMT1 (Homo sapiens, UniProt Q99873); test: Filter-paper methylation assay, IC50 against PRMT1; type: biochemical; conditions: read-out: IC50 for PRMT1
PRMT1, sequence (Q99873 10-352 isoform Q99873-3): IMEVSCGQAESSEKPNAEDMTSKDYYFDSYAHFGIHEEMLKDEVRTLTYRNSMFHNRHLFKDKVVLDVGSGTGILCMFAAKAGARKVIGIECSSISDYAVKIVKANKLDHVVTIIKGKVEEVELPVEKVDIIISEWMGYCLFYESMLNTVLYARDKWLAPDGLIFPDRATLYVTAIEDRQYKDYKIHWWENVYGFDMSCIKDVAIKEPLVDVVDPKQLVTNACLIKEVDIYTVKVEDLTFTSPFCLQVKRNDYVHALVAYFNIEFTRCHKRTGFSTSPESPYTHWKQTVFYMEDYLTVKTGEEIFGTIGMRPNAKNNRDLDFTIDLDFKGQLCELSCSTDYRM
Procedure, shortened: as §1

[9] = test system: SUV39H2; test: Filter-paper methylation assay, potency against SUV39H2; type: biochemical, human
Procedure, shortened: as §1

[10] = test system: DOT1L; conditions: read-out: in vitro IC50 on DOT1L; cited from earlier work

CCCNC(CCC(N)C(=O)O)C[C@H]1O[C@@H](n2cnc3c(N)ncnc32)[C@H](O)[C@@H]1O (stereo partly shown) [3c, N-propyl sinefungin]
IC50 [1]: > 100 µM
enhancement of Kd by presence of SETD2's substrate [2]: 8 fold
β ([2]; factor by which binding of inhibitor or substrate affects binding of the other): 0.12 ± 0.01
IC50 ([2]; read-out: calculated IC50 against SETD2, calculated from kinetic constants): 0.6 µM
Kd ([2]; read-out: βKd to bind SETD2, presence of substrate): 0.043 ± 0.004 µM
mechanism of inhibition versus peptide substrate ([2]; varied inhibitor, fixed SAM (0.8 μM)): noncompetitive
mechanism of inhibition versus SAM cofactor ([2]; varied inhibitor, fixed substrate (4 μM)): competitive
IC50 ([3]; read-out: IC50 for SET7/9): 2.2 ± 0.4 µM
IC50 [4]: > 100 µM
IC50 [5]: 2.96 ± 0.3 µM
preference to SETD2 over other examined methyltransferases [6]: 2~200 fold
IC50 [7]: > 100 µM
IC50 [8]: 9.5 ± 0.4 µM

Nc1ncnc2c1ncn2[C@@H]1O[C@H](C[C@H](CC[C@H](N)C(=O)O)NCc2ccccc2)[C@@H](O)[C@H]1O [3d, N-benzyl sinefungin]
drop in potency from 3c to 3d on SET7/9 [3]: 10~50 fold
potency against SETD2 relative to sinefungin 2, 3a and 3b ([6]; fold higher potency): more than 10 fold
preference to SETD2 over other examined methyltransferases [6]: 10~100 fold
drop in potency from 3c to 3d on SUV39H2 [9]: 10~50 fold

C[S+](CC[C@H](N)C(=O)[O-])C[C@H]1O[C@@H](n2cnc3c(N)ncnc32)[C@H](O)[C@@H]1O (stereo partly shown) [SAM, S-adenosylmethionine, reference compound]
Km ([2]; read-out: Km,SAM of SETD2, absence of Pr-SNF): 1.21 ± 0.05 µM
